What was measured:
A498 = test: Growth inhibition of human A498 cells after 48 hrs by coulter counting analysis; format: functional; settings: A498, 48 h
Outline: (§1)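 NCI five-dose screen at 0.01-100 µM, diluted from DMSO stocks in buffered saline (final DMSO <1%). Cells at 6×10^4 cells/ml in RPMI 1640 with 10% FBS, in duplicate wells, at 37 °C under 5% CO2 for 48 h. Cells diluted tenfold in saline and Coulter-counted. GI50, TGI and LC50 taken from log concentration-growth inhibition curves.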

[1] = Growth inhibition of human NCI60 cells after 48 hrs by coulter counting analysis; format: functional; settings: NCI60, 48 h
Outline: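 Five-dose screen (0.01-100 µM, DMSO-solubilized, under 1% DMSO final), cells in RPMI 1640 + 10% FBS at 6×10^4 cells/ml, duplicate wells, 37 °C, 5% CO2, 48 h. Cells then diluted tenfold in saline and counted by Coulter counter with dilution correction. Controls held buffer/saline/DMSO at matching dilutions. GI50 derived from log concentration-percent growth inhibition curves.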

T47D = test: Growth inhibition of human T47D cells after 48 hrs by coulter counting analysis; format: functional
Outline: (§2)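 Five-dose NCI-60 follow-up, 0.01–100 µM, made from DMSO stock in buffered saline (final DMSO <1%), in duplicate wells. Cells in RPMI 1640 with 10% FBS at 6×10^4 cells/ml, 37 °C, 5% CO2, 48 h. Cells diluted tenfold in saline, Coulter-counted and corrected for dilution. GI50, TGI and LC50 taken from log concentration–percent growth curves.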

[2] = Growth inhibition of human HCC2998 cells after 48 hrs by coulter counting analysis; format: functional; settings: HCC 2998, 48 h; outline: as §1
RPMI-8226 = test: Growth inhibition of human RPMI8226 cells after 48 hrs by coulter counting analysis; format: functional; settings: RPMI-8226, 48 h; outline: as §2
NCI-H460 = test: Growth inhibition of human NCI-H460 cells after 48 hrs by coulter counting analysis; format: functional; settings: NCI-H460, 48 h; outline: as §2
ACHN = test: Growth inhibition of human ACHN cells after 48 hrs by coulter counting analysis; format: functional; outline: as §1
U-251 = test: Growth inhibition of human U251 cells after 48 hrs by coulter counting analysis; format: functional; settings: U-251, 48 h
Outline: (§3)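 NCI five-dose screen, 0.01-100 µM, from DMSO stocks diluted in buffer saline (final DMSO <1%). Cells grown in RPMI 1640 + 10% FBS, seeded at 6×10^4 cells/ml, in duplicate wells. Exposure 48 h at 37 °C, 5% CO2. Cells diluted 10-fold in saline and counted by Coulter counter. GI50 derived from log concentration–percent growth inhibition curves. Controls carried matching PBS/saline/DMSO.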

MDA-MB-435 = test: Growth inhibition of human MDA-MB-435 cells after 48 hrs by coulter counting analysis; format: functional; settings: MDA-MB-435, 48 h; outline: as §1
COLO 205 = test: Growth inhibition of human COLO205 cells after 48 hrs by coulter counting analysis; format: functional; settings: COLO 205, 48 h; outline: as §1
NCI-H522 = test: Growth inhibition of human NCI-H522 cells after 48 hrs by coulter counting analysis; format: functional; settings: NCI-H522, 48 h; outline: as §2
HCT-116 = test: Growth inhibition of human HCT116 cells after 48 hrs by coulter counting analysis; format: functional; settings: HCT-116, 48 h; outline: as §1
NCI-H23 = test: Growth inhibition of human NCI-H23 cells after 48 hrs by coulter counting analysis; format: functional; settings: NCI-H23, 48 h; outline: as §2
SW-620 = test: Growth inhibition of human SW620 cells after 48 hrs by coulter counting analysis; format: functional; settings: SW-620, 48 h; outline: as §2
[3] = biological target: Cyclin-dependent kinase 2/cyclin E1 (Homo sapiens) (UniProt P24864+P24941); test: Inhibition of CDK2/Cyclin E1 (unknown origin) at 20 uM after 30 mins by scintillation counting analysis relative to control; format: protein-complex assay
Outline: (§4)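 Recombinant kinases, cloned, expressed and purified in-house. Radiometric ³³P-ATP assay with kinase at ~10-50 nM final and 1-5 µg peptide or protein substrate. Compound at 20 µM final, in duplicate. Reaction started by adding ATP, run 30 min at ambient temperature, then spotted on P81 phosphocellulose. Plates washed in 1% phosphoric acid and counted by scintillation. No-substrate blank subtracted. Result is mean % activity change versus DMSO control.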

CAKI-1 = test: Growth inhibition of human CAKI-1 cells after 48 hrs by coulter counting analysis; format: functional; settings: CAKI-1, 48 h; outline: as §1
[4] = Growth inhibition of human SF295 cells after 48 hrs by coulter counting analysis; format: functional; settings: SF-295, 48 h; outline: as §2
SF-268 = test: Growth inhibition of human SF268 cells after 48 hrs by coulter counting analysis; format: functional; settings: SF-268, 48 h; outline: as §2
Malme-3M = test: Growth inhibition of human MALME-3M cells after 48 hrs by coulter counting analysis; format: functional; outline: as §1
[5] = Growth inhibition of human HCT15 cells after 48 hrs by coulter counting analysis; format: functional; settings: HCT-15, 48 h; outline: as §1
SN12C = test: Growth inhibition of human SN12C cells after 48 hrs by coulter counting analysis; format: functional; outline: as §2
[6] = Growth inhibition of human EKVX cells after 48 hrs by coulter counting analysis; format: functional; outline: as §1
PC-3 = test: Growth inhibition of human PC3 cells after 48 hrs by coulter counting analysis; format: functional; settings: PC-3, 48 h; outline: as §2
SK-MEL-28 = test: Growth inhibition of human SK-MEL-28 cells after 48 hrs by coulter counting analysis; format: functional; settings: SK-MEL-28, 48 h; outline: as §2
[7] = biological target: Glycogen synthase kinase-3 beta (Homo sapiens) (UniProt P49841); test: Inhibition of GSK-3beta (unknown origin) at 20 uM after 30 mins by scintillation counting analysis relative to control; outline: as §4
[8] = Growth inhibition of human SF539 cells after 48 hrs by coulter counting analysis; format: functional; settings: SF-539, 48 h; outline: as §2
HOP-62 = test: Growth inhibition of human HOP62 cells after 48 hrs by coulter counting analysis; format: functional; settings: HOP-62, 48 h; outline: as §1
NCI-H226 = test: Growth inhibition of human NCI-H226 cells after 48 hrs by coulter counting analysis; format: functional; settings: NCI-H226, 48 h; outline: as §2
SK-MEL-2 = test: Growth inhibition of human SK-MEL-2 cells after 48 hrs by coulter counting analysis; format: functional; settings: SK-MEL-2, 48 h; outline: as §2
[9] = Growth inhibition of human OVCAR3 cells after 48 hrs by coulter counting analysis; format: functional; settings: OVCAR-3, 48 h; outline: as §2
SK-MEL-5 = test: Growth inhibition of human SK-MEL-5 cells after 48 hrs by coulter counting analysis; format: functional; settings: SK-MEL-5, 48 h; outline: as §2
HT-29 = test: Growth inhibition of human HT-29 cells after 48 hrs by coulter counting analysis; format: functional; settings: HT-29, 48 h; outline: as §1
SNB-19 = test: Growth inhibition of human SNB19 cells after 48 hrs by coulter counting analysis; format: functional; settings: SNB-19, 48 h; outline: as §2
[10] = Growth inhibition of human LOXIMVI cells after 48 hrs by coulter counting analysis; format: functional; settings: LOX IMVI; outline: as §1
[11] = Growth inhibition of human UACC257 cells after 48 hrs by coulter counting analysis; format: functional; settings: UACC-257, 48 h; outline: as §3

Glycogen synthase kinase-3 beta (Homo sapiens), sequence (P49841 whole entry, looked up): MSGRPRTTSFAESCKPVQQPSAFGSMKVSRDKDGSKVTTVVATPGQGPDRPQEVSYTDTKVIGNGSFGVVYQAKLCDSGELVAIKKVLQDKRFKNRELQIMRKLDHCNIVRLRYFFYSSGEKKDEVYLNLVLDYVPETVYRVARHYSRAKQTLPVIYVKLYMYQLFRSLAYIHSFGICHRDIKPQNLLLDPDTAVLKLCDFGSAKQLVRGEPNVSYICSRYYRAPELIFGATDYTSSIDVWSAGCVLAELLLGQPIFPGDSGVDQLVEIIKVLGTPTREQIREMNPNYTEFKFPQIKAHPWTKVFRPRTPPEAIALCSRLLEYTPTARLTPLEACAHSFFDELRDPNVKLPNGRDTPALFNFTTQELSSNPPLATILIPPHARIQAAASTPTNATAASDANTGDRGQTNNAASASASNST

Compound	GI50 (A498) [µM]	LC50 [1] [µM]	TGI [1] [µM]	GI50 (T47D) [µM]	GI50 [2] [µM]	GI50 (RPMI-8226) [µM]	GI50 (NCI-H460) [µM]	GI50 (ACHN) [µM]	GI50 (U-251) [µM]	GI50 (MDA-MB-435) [µM]	GI50 (COLO 205) [µM]	GI50 (NCI-H522) [µM]	GI50 (HCT-116) [µM]	GI50 (NCI-H23) [µM]	GI50 (SW-620) [µM]	inhibition [3] [%]	GI50 (CAKI-1) [µM]	GI50 [4] [µM]	GI50 (SF-268) [µM]	GI50 [5] [µM]	further results
C=CCc1c2c(c(OC)c3ccoc13)C(=O)/C(=C/c1ccccc1OC)O2	5.81	100	58.9	4.34	2.85	3.51	3.46	4.32	3.53	3.12	7.64	3.16	3.29	2.88	4.24	0	3.15	3.67	3.73	3.6	GI50 (Malme-3M): 19.8 µM; GI50 (SN12C): 4.85 µM; GI50 [6]: 4.41 µM; GI50 (PC-3): 5.25 µM; GI50 (SK-MEL-28): 5.21 µM; inhibition [7]: 56%; GI50 [8]: 5.45 µM; GI50 (HOP-62): 4.98 µM; GI50 (NCI-H226): 3.22 µM; GI50 (SK-MEL-2): 6.06 µM; GI50 [9]: 3.28 µM; GI50 (SK-MEL-5): 3.91 µM; GI50 (HT-29): 3.98 µM; GI50 (SNB-19): 5.83 µM; GI50 [10]: 3.13 µM; GI50 [11]: 6.41 µM
COc1ccccc1/C=C/C(=O)c1c(O)cc2occc2c1OC	46	100	89.1	55.9	> 100	23.5	> 100	30	18.9	5.69	> 100	> 100	40.4	22.4	> 100	6	> 100	16.6	22.2	> 100	GI50 (Malme-3M): 18.9 µM; GI50 (SN12C): > 100 µM; GI50 [6]: 33.7 µM; GI50 (PC-3): > 100 µM; GI50 (SK-MEL-28): > 100 µM; inhibition [7]: 17%; GI50 [8]: 24.3 µM; GI50 (HOP-62): 19.3 µM; GI50 (NCI-H226): 25.1 µM; GI50 (SK-MEL-2): > 100 µM; GI50 [9]: 47.4 µM; GI50 (SK-MEL-5): > 100 µM; GI50 (HT-29): > 100 µM; GI50 (SNB-19): 30.8 µM; GI50 [10]: 30.1 µM; GI50 [11]: > 100 µM
COc1ccc(-c2cc(=O)c3c(OC)c4ccoc4c(/C=C/C=O)c3o2)cc1	17.2	72.4	26.3	2.03	13.7	1.37	4.7	19.3	2.53	2.81	27.6	34.6	1.06	2.8	2.3	0	5.03	3.4	4.38	1.73	GI50 (Malme-3M): 3.79 µM; GI50 (SN12C): 2.32 µM; GI50 (PC-3): 2.58 µM; GI50 (SK-MEL-28): 2.52 µM; inhibition [7]: 11%; GI50 [8]: 4.14 µM; GI50 (HOP-62): 2.98 µM; GI50 (NCI-H226): 2.93 µM; GI50 (SK-MEL-2): 9.06 µM; GI50 [9]: 3.92 µM; GI50 (SK-MEL-5): 1.69 µM; GI50 (HT-29): 18.1 µM; GI50 (SNB-19): 3.16 µM; GI50 [10]: 1.08 µM; GI50 [11]: 3.63 µM
COc1c(C(=O)/C=C/c2ccccc2)c(O)cc2occc12	7.97	55	18.6	11.1	3.76	3.15	3.02	4.51	4.39	3.21	15.7	4.29	3.72	6.12	3.52	1	8.07	7.83	4.05	5.25	GI50 (SN12C): 4.48 µM; GI50 [6]: 12.5 µM; GI50 (PC-3): 7.01 µM; GI50 (SK-MEL-28): 7.03 µM; inhibition [7]: 28%; GI50 [8]: 3.22 µM; GI50 (HOP-62): 11.3 µM; GI50 (NCI-H226): 6.03 µM; GI50 (SK-MEL-2): 12.4 µM; GI50 [9]: 3.76 µM; GI50 (SK-MEL-5): 3.87 µM; GI50 (HT-29): 6.34 µM; GI50 (SNB-19): 7.33 µM; GI50 [10]: 1.69 µM; GI50 [11]: 7.01 µM

Reference: ChEMBL document CHEMBL3286372, “Design, synthesis and structure-activity relationship of novel semi-synthetic flavonoids as antiproliferative agents” (2014)
